{"source": "ChEMBL document CHEMBL4052609", "about": "“(+)-Strebloside-Induced Cytotoxicity in Ovarian Cancer Cells Is Mediated through Cardiac Glycoside Signaling Networks” (J Nat Prod, 2017)", "key": {"[1]": {"organism": "Homo sapiens", "assay": "Inhibition of sodium potassium ATPase in human OVSAHO cells assessed as downregulation of p53 protein expression at 100 nM after 72 hrs by Western blot analysis", "type": "cell-based"}, "[2]": {"system": "OVCAR-4", "assay": "Antiproliferative activity against human OVCAR4 cells after 72 hrs by CellTiter 96 aqueous one solution assay", "type": "functional, cell-based", "conditions": "OVCAR-4, 72 h", "in_short": "(§1)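 Log-phase cells harvested by trypsin with two PBS washes, seeded 5,000/well, incubated overnight. Serial dilutions of compound from DMSO stock added, 72 h exposure. Viability read by absorbance. IC50 (nM) calculated relative to DMSO solvent control.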"}, "[3]": {"system": "OVCAR-5", "assay": "Antiproliferative activity against human OVCAR5 cells after 72 hrs by CellTiter 96 aqueous one solution assay", "type": "functional, cell-based", "conditions": "OVCAR-5, 72 h", "in_short": "as §1"}, "[4]": {"system": "KURAMOCHI", "assay": "Antiproliferative activity against human Kuramochi cells after 72 hrs by CellTiter 96 aqueous one solution assay", "type": "functional, cell-based", "in_short": "as §1"}, "[5]": {"assay": "Antiproliferative activity against human IOSE-80 cells after 72 hrs by CellTiter 96 aqueous one solution assay", "type": "cell-based", "conditions": "IOSE80, 72 h", "in_short": "as §1"}, "[6]": {"system": "OVCAR-8", "assay": "Antiproliferative activity against human OVCAR8 cells after 72 hrs by CellTiter 96 aqueous one solution assay", "type": "functional, cell-based", "conditions": "OVCAR-8, 72 h", "in_short": "as §1, with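 “control. Cultures at 37 °C, 5% CO2 in their own media (RPMI, MEM, DMEM, or Medium 199/MCDB for IOSE-80).” for “control.”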"}, "[7]": {"assay": "Antiproliferative activity against CD-1 mouse MOE cells derived from 8 to 25 passages after 72 hrs", "type": "cell-based", "conditions": "CD-1, MOE", "in_short": "(§2)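 MOE cells from pooled oviducts of 8-week-old female CD1 mice in supplemented α-MEM with EGF, insulin, transferrin, selenite, β-estradiol; scrambled and PTEN shRNA/KRAS G12V clones kept under puromycin (plus hygromycin for the mutant). Log-phase cells seeded 5,000/well, overnight, DMSO-dissolved compound added, 72 h; viable cells read by MTS-type absorbance; IC50 in nM relative to DMSO control.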"}, "[8]": {"assay": "Antiproliferative activity against CD-1 mouse MOE cells derived from 85 to 120 passages after 72 hrs", "type": "functional, cell-based", "conditions": "CD-1, MOE", "in_short": "as §2"}, "[9]": {"organism": "Homo sapiens", "assay": "Inhibition of sodium potassium ATPase in human OVCAR3 cells assessed as upregulation of p21 protein expression at 100 nM by Western blot analysis", "type": "cell-based", "in_short": "(§3)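 Treated cells washed with PBS, lysed in RIPA on ice 15 min, cleared 14,000 g at 4 °C; 25 µg protein by BCA run on SDS-PAGE, PVDF, milk block, primary antibody overnight at 4 °C, HRP anti-rabbit, chemiluminescence; actin loading control; densitometry, n = 3, mean ± SEM.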"}, "[10]": {"organism": "Homo sapiens", "assay": "Inhibition of sodium potassium ATPase in human OVSAHO cells assessed as upregulation of p21 protein expression at 100 nM by Western blot analysis", "type": "cell-based", "in_short": "as §3"}, "[11]": {"system": "MDA-MB-435", "assay": "Antiproliferative activity against human MDA-MB-435 cells after 72 hrs by CellTiter 96 aqueous one solution assay", "type": "functional, cell-based", "conditions": "MDA-MB-435, 72 h", "in_short": "as §1"}, "[12]": {"system": "MDA-MB-231", "assay": "Antiproliferative activity against human MDA-MB-231 cells after 72 hrs by CellTiter 96 aqueous one solution assay", "type": "functional, cell-based", "conditions": "MDA-MB-231, 72 h", "in_short": "as §1"}, "[13]": {"system": "HT-29", "assay": "Antiproliferative activity against human HT-29 cells after 72 hrs by CellTiter 96 aqueous one solution assay", "type": "functional, cell-based", "conditions": "HT-29, 72 h", "in_short": "as §1"}, "[14]": {"system": "OVCAR-3", "assay": "Antiproliferative activity against human OVCAR3 cells after 72 hrs by CellTiter 96 aqueous one solution assay", "type": "functional, cell-based", "conditions": "OVCAR-3, 72 h", "in_short": "as §1, with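 “control. Cultures at 37 °C, 5% CO2 in their own media (RPMI, MEM, DMEM, or Medium 199/MCDB for IOSE-80).” for “control.”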"}, "[15]": {"assay": "Antiproliferative activity against human OVSAHO cells after 72 hrs by CellTiter 96 aqueous one solution assay", "type": "functional, cell-based", "in_short": "as §1"}, "[16]": {"assay": "Antiproliferative activity against CD-1 mouse MOE cells harboring scrambled RNA after 72 hrs", "type": "cell-based", "conditions": "CD-1, MOE", "in_short": "as §2"}, "[17]": {"assay": "Antiproliferative activity against CD-1 mouse MOE cells harboring PTENshRNA/KRASG12V mutation after 72 hrs", "type": "functional, cell-based", "conditions": "CD-1, MOE", "in_short": "as §2"}, "[18]": {"system": "OVCAR-3", "assay": "Cell cycle arrest in human OVCAR3 cells assessed as accumulation at G2/M phase at 100 nM after 72 hrs by propidium iodide staining-based flow cytometry method", "type": "functional", "in_short": "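Cells in 6-well plates treated 72 h, trypsinized, fixed in 70% ethanol, PBS-washed, stained in PBS with 1 mg/mL RNase and 50 µg/mL propidium iodide for 30 min in the dark at room temperature; DNA content by flow cytometry, phase distribution compared with vehicle.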"}, "[19]": {"system": "OVCAR-3", "assay": "Induction of apoptosis in human OVCAR3 cells assessed as upregulation of cleaved caspase 3 expression at 100 nM by Western blot analysis", "type": "functional, cell-based", "in_short": "as §3"}, "[20]": {"system": "OVCAR-3", "assay": "Induction of apoptosis in human OVCAR3 cells assessed as upregulation of cleaved PARP expression at 100 nM by Western blot analysis", "type": "functional, cell-based", "in_short": "as §3"}, "[21]": {"system": "OVCAR-3", "assay": "Induction of apoptosis in human OVCAR3 cells assessed as decrease in Mcl-1 levels at 100 nM by Western blot analysis", "type": "functional, cell-based", "in_short": "as §3"}, "[22]": {"system": "OVCAR-3", "assay": "Induction of apoptosis in human OVCAR3 cells assessed as decrease in Bcl-xL levels at 100 nM by Western blot analysis", "type": "functional, cell-based", "in_short": "as §3"}, "[23]": {"system": "OVSAHO", "assay": "Induction of apoptosis in human OVSAHO cells assessed as upregulation of cleaved PARP expression at 100 nM after 72 hrs by Western blot analysis", "type": "functional, cell-based", "in_short": "as §3"}, "[24]": {"organism": "Homo sapiens", "assay": "Inhibition of sodium potassium ATPase in human OVCAR3 cells assessed as downregulation of p53 protein expression at 100 nM after 72 hrs by Western blot analysis", "type": "cell-based", "in_short": "as §3"}, "[25]": {"organism": "Homo sapiens", "assay": "Inhibition of sodium potassium ATPase in human OVSAHO cells assessed as increase in ERK phosphorylation levels at 100 nM after 120 mins by Western blot analysis", "type": "cell-based", "in_short": "(§4)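 Cells exposed to 100 nM for indicated times; RIPA lysates, 25 µg protein on SDS-PAGE/PVDF probed for phospho-ERK and total ERK (1:500 each), HRP secondary, chemiluminescent detection.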"}, "[26]": {"organism": "Homo sapiens", "assay": "Inhibition of sodium potassium ATPase in human OVCAR3 cells assessed as increase in ERK phosphorylation levels at 100 nM after 120 mins by Western blot analysis", "type": "cell-based", "in_short": "as §4"}, "[27]": {"organism": "Homo sapiens", "assay": "Inhibition of sodium potassium ATPase in human OVCAR3 cells assessed as reduction in TNFalpha-induced NFkappaB activation at 100 nM after 4 hrs by luciferase reporter gene assay relative to control", "type": "cell-based", "in_short": "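OVCAR3 plated 25,000/well, overnight, transfected 24 h with 0.05 µg/well NF-κB-element luciferase reporter in serum medium; then 10 ng/mL TNFα plus 100 nM compound for 4 h; luciferase luminescence, fold change versus untreated, ANOVA.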"}, "[28]": {"organism": "Homo sapiens", "assay": "Inhibition of sodium potassium ATPase in human OVCA432 cells assessed as downregulation of p53 protein expression at 100 nM after 72 hrs by Western blot analysis", "type": "cell-based", "in_short": "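Cells exposed to 100 nM for 72 h; RIPA lysates, 25 µg protein on SDS-PAGE/PVDF, anti-p53 (1:500) overnight at 4 °C, HRP secondary, chemiluminescence, actin control; densitometry.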"}}, "note": "Active and inactive are the calls of the source. No cut-off for these calls is given here.", "data": [{"smiles": "C[C@H]1O[C@@H](O[C@H]2[C@@H](O)C[C@H](O[C@H]3[C@@H](O)C[C@H](O[C@H]4CC[C@@]5(C)[C@H](CC[C@@H]6[C@@H]5CC[C@]5(C)[C@@H](C7=CC(=O)OC7)CC[C@]65O)C4)O[C@@H]3C)O[C@@H]2C)C[C@H](O)[C@@H]1O", "note": "[DIGITOXIN]", "values": [{"measurement": "inhibition", "setting": "[1]", "result": "Active"}, {"measurement": "IC50", "setting": "[2]", "result": 426, "unit": "nM"}, {"measurement": "IC50", "setting": "[3]", "result": 321, "unit": "nM"}, {"measurement": "IC50", "setting": "[4]", "result": 5.91, "unit": "µM"}, {"measurement": "IC50", "setting": "[5]", "result": 48.4, "unit": "nM"}, {"measurement": "IC50", "setting": "[6]", "result": 71.5, "unit": "nM"}, {"measurement": "IC50", "setting": "[7]", "result": "> 50", "unit": "µM"}, {"measurement": "IC50", "setting": "[8]", "result": "> 50", "unit": "µM"}, {"measurement": "inhibition", "setting": "[9]", "result": "Active"}, {"measurement": "inhibition", "setting": "[10]", "result": "Active"}, {"measurement": "IC50", "setting": "[11]", "result": 43.3, "unit": "nM"}, {"measurement": "IC50", "setting": "[12]", "result": 482, "unit": "nM"}, {"measurement": "IC50", "setting": "[13]", "result": 67.6, "unit": "nM"}, {"measurement": "IC50", "setting": "[14]", "result": 117, "unit": "nM"}, {"measurement": "IC50", "setting": "[15]", "result": 250, "unit": "nM"}, {"measurement": "IC50", "setting": "[16]", "result": "> 50", "unit": "µM"}, {"measurement": "IC50", "setting": "[17]", "result": "> 50", "unit": "µM"}, {"measurement": "Activity", "setting": "[18]", "result": "Active"}, {"measurement": "Activity", "setting": "[19]", "result": "Active"}, {"measurement": "Activity", "setting": "[20]", "result": "Active"}, {"measurement": "Activity", "setting": "[21]", "result": "Active"}, {"measurement": "Activity", "setting": "[22]", "result": "Active"}, {"measurement": "Activity", "setting": "[23]", "result": "Active"}, {"measurement": "inhibition", "setting": "[24]", "result": "Active"}, {"measurement": "inhibition", "setting": "[25]", "result": "Active"}, {"measurement": "inhibition", "setting": "[26]", "result": "Active"}, {"measurement": "inhibition", "setting": "[27]", "result": 50, "unit": "%"}, {"measurement": "inhibition", "setting": "[28]", "result": "Active"}]}, {"smiles": "CO[C@H]1[C@H](O[C@H]2CC[C@]3(C=O)[C@H]4CC[C@]5(C)[C@@H](C6=CC(=O)OC6)CC[C@]5(O)[C@@H]4CC[C@]3(O)C2)O[C@H](C)[C@H](O)[C@@H]1OC", "note": "[STREBLOSIDE]", "values": [{"measurement": "inhibition", "setting": "[1]", "result": "Active"}, {"measurement": "IC50", "setting": "[7]", "result": "> 50", "unit": "µM"}, {"measurement": "IC50", "setting": "[8]", "result": "> 50", "unit": "µM"}, {"measurement": "inhibition", "setting": "[9]", "result": "Active"}, {"measurement": "inhibition", "setting": "[10]", "result": "Active"}, {"measurement": "IC50", "setting": "[16]", "result": "> 50", "unit": "µM"}, {"measurement": "IC50", "setting": "[17]", "result": "> 50", "unit": "µM"}, {"measurement": "Activity", "setting": "[18]", "result": "Active"}, {"measurement": "Activity", "setting": "[19]", "result": "Active"}, {"measurement": "Activity", "setting": "[20]", "result": "Active"}, {"measurement": "Activity", "setting": "[21]", "result": "Active"}, {"measurement": "Activity", "setting": "[22]", "result": "Active"}, {"measurement": "Activity", "setting": "[23]", "result": "Active"}, {"measurement": "inhibition", "setting": "[24]", "result": "Active"}, {"measurement": "inhibition", "setting": "[25]", "result": "Active"}, {"measurement": "inhibition", "setting": "[26]", "result": "Active"}, {"measurement": "inhibition", "setting": "[27]", "result": 29, "unit": "%"}, {"measurement": "inhibition", "setting": "[28]", "result": "Active"}]}]}
